High-throughput results as filed in PubChem.
STAT1 act: STAT1 signaling activators, primary screen, cell-based, HTS, luciferase reporter; activation (% of control), % at 5.5 µM; NIH 3T3 STAT1-luciferase reporter, IFN-gamma, luminescence; 100% = IFN-gamma alone, no compound; hit rate 2.6% among 200,000;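 active = activation above the screen-wide mean activation plus 3 SD, cut at about 130% in these data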;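 also: raw ratio to IFN-gamma control signal so 100% means no change and 0% no light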
NF-kB neuron act: activators of NF-kB expression in neurons, primary screen, cell-based, HTS; fold change at 12.5 µM; hit rate 1.6% among 190,000; human neuronal cells, NF-kB reporter expression; active compounds read high; in the data active = fold change above about 3.3
STAT3 blocker: IL-6 driven STAT3 reporter inhibitors, primary screen, U3A cells, luciferase, luminescence, MLSCN library; IL-6 STAT3-luciferase reporter; host cell line lacks STAT1; inhibition, % at 5.5 µM; hit rate 0.89% among 190,000; AID 862, 2007;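 active = inhibition above the mean inhibition across all screened compounds plus 3 SD, cut at about 44% in these data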;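 also: 0% = DMSO only wells and 100% = 100 µM nifuroxazide control wells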
STAT3 act: IL-6 driven STAT3 reporter potentiators, primary screen, U3A cells, luciferase, luminescence, MLSCN library. IL-6 STAT3-luciferase reporter; 100% = signal with IL-6 EC80 alone. activation (% of control), % at 5.6 µM. hit rate 0.91% among 190,000. AID 871, 2007;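 active = activation above the screen-wide mean of compound activation plus 3 SD, cut at about 130% in these data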;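 also: 0% = background luminescence of wells with medium and substrate only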
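System – human U3A cells carrying STAT3-luciferase construct · Probe or stimulus – Interleukin-6, 33 ng/mL · Schedule – compound 1 h, then IL-6 6 h at 37 °C · Signal – luminescence from STAT3-driven luciferase reporter · Evaluation – percent of IL-6-only median luminescence · Benchmarks – IL-6-only high control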
STAT1 blocker: STAT1 signaling inhibitors, primary screen, cell-based, HTS, luciferase reporter. hit rate 0.35% among 200,000. AID 920, 2007. inhibition, % at 5.5 µM. NIH 3T3 STAT1-luciferase reporter, IFN-gamma, luminescence;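 active = inhibition above a set limit, the mean inhibition across all tested compounds plus 3 SD, cut at about 34% in these data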;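 also: 0% = IFN-gamma with DMSO and 100% = IFN-gamma with 300 µM nifuroxazide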
APP 5'UTR act: activators of APP 5'UTR luciferase reporter, primary screen, SH-SY5Y cells; SH-SY5Y APP 5'UTR luciferase reporter, luminescence; zero percent = DMSO vehicle wells; activation, % at 2 µM; hit rate 1% among 190,000; AID 1276, 2008;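 active = activation above a set limit, based on mean plus 3 SD of controls, cut at about 140% in these data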
Numbers without * were called inactive. Compounds with a hit are over-represented: about 5.1% of the library has one in this group of screens.

`Cc1cc(NC(=O)c2ccc(N3CCCC3)c([N+](=O)[O-])c2)no1` gave STAT1 act 105, NF-kB neuron act 1, STAT3 blocker 15, STAT3 act 91, STAT1 blocker -6 and APP 5'UTR act 5.
`CCc1ccc(NC(=O)c2cc(-c3ccc(F)cc3)on2)cc1` gave STAT1 act 110, NF-kB neuron act 1.2, STAT3 blocker 21, STAT3 act 88, STAT1 blocker -13 and APP 5'UTR act 28.
CCCC(=O)Nc1cccc(-c2nc3ccccc3o2)c1 was read as STAT1 act 109, NF-kB neuron act 1.1, STAT3 blocker 20, STAT3 act 88, STAT1 blocker -10 and APP 5'UTR act 15.
Screening CC1CCCc2sc3ncn(N)c(=N)c3c21 (configuration not stated) returned STAT1 act 99, NF-kB neuron act 0.94, STAT3 blocker 16, STAT3 act 91, STAT1 blocker -2 and APP 5'UTR act 2.
For CN(C)c1ccc(NC(=O)Nc2cccc(Cl)c2)cc1 the results were STAT1 act 135*, NF-kB neuron act 7.2*, STAT3 blocker 8, STAT3 act 97, STAT1 blocker -38 and APP 5'UTR act 181*.
For O=C1C(Cl)=C(Nc2ccccc2O)C(=O)N1c1ccccc1 the results were STAT1 act 82, NF-kB neuron act 4.3*, STAT3 blocker 43, STAT3 act 69, STAT1 blocker 19 and APP 5'UTR act 46.
Brc1ccc(-c2nnc(-c3cccnc3)c3conc23)cc1 was read as STAT1 act 102, STAT3 blocker -37, STAT3 act 134*, STAT1 blocker -2 and APP 5'UTR act -7.
`Cn1c(=O)oc2cc(S(=O)(=O)NCCC(=O)N3CC=C(c4ccccc4)CC3)ccc21` gave STAT1 act 92, NF-kB neuron act 0.87, STAT3 blocker 16, STAT3 act 91, STAT1 blocker 9 and APP 5'UTR act -8.
`N#CC(c1ccc(Cl)cc1)c1ccc2c(C(F)(F)F)cc(C(F)(F)F)nc2n1` (configuration not stated) gave STAT1 act 31, NF-kB neuron act 1.3, STAT3 blocker 87*, STAT3 act 29, STAT1 blocker 75* and APP 5'UTR act 4.
N/C(=N\OC(=O)c1ccco1)c1ccc(Cl)cc1 was read as STAT1 act 137*, NF-kB neuron act 1.1, STAT3 blocker 15, STAT3 act 89, STAT1 blocker -42 and APP 5'UTR act 158*.
`CCOC(=O)C1CCN(c2ncnc3c2cnn3-c2ccc(Cl)cc2)CC1` gave STAT1 act 91, NF-kB neuron act 0.83, STAT3 blocker 2, STAT3 act 98, STAT1 blocker 10 and APP 5'UTR act -10.
Screening O=S(=O)(Cc1cc(-c2ccc(Cl)cc2)no1)c1ccccc1 returned STAT1 act 135*, NF-kB neuron act 2.1, STAT3 blocker 12, STAT3 act 93, STAT1 blocker -38 and APP 5'UTR act 44.
`COc1cccc2cc(C(=O)N3CCCCC3C)c(=O)oc12` (configuration not stated) gave STAT1 act 100, NF-kB neuron act 0.97, STAT3 blocker 7, STAT3 act 97, STAT1 blocker -2 and APP 5'UTR act -7.
CCc1nnc(NC(=O)CSc2nc3cc4c(cc3cc2CC)OCCO4)s1 was read as STAT1 act 105, NF-kB neuron act 3.5*, STAT3 blocker 7, STAT3 act 97, STAT1 blocker -5 and APP 5'UTR act -4.
`CCCCC(=O)Nc1nc2ccc(C(=O)OC)cc2s1` gave STAT1 act 129*, NF-kB neuron act 2.5, STAT3 blocker 9, STAT3 act 96, STAT1 blocker -31 and APP 5'UTR act 79.
For O=C(/C=C/Nc1ccccc1)c1ccc(Oc2ncccn2)cc1 the results were STAT1 act 156*, NF-kB neuron act 3.5*, STAT3 blocker 43, STAT3 act 68, STAT1 blocker -66 and APP 5'UTR act 22.
For CCN(CC)c1ccc(/C=N/NC(=S)NC)c(O)c1 the results were STAT1 act 117, NF-kB neuron act 5.9*, STAT3 blocker 11, STAT3 act 96, STAT1 blocker -18 and APP 5'UTR act -13.
COc1ccc(C(=O)Oc2cc(/C=N/NC(N)=S)ccc2OC)cc1 was read as STAT1 act 104, NF-kB neuron act 1.2, STAT3 blocker 10, STAT3 act 96, STAT1 blocker -4 and APP 5'UTR act -16.
COc1ccc(C(=O)NC(=S)N2CCNC(=O)C2)cc1Br was read as STAT1 act 107, NF-kB neuron act 0.88, STAT3 blocker -6, STAT3 act 108, STAT1 blocker -10 and APP 5'UTR act -6.
`COC(=O)c1ccc(/C=N/Nc2nc3ccccc3[nH]2)cc1` gave STAT1 act 138*, NF-kB neuron act 1.3, STAT3 blocker -4, STAT3 act 103, STAT1 blocker -41 and APP 5'UTR act 57.
Screening COc1ccc(C(=O)Oc2c(CN3CCOCC3)cc(Cl)c3cccnc23)cc1 returned STAT1 act 93, NF-kB neuron act 28*, STAT3 blocker 3, STAT3 act 101, STAT1 blocker 8 and APP 5'UTR act -38.
For O=C(CCSc1ccc(Cl)cc1)Nc1cccnc1 the results were STAT1 act 100, NF-kB neuron act 7.7*, STAT3 blocker 3, STAT3 act 104, STAT1 blocker -1 and APP 5'UTR act 2.
Screening CCOc1ccccc1CNCc1ccc(C(=O)O)cc1 returned STAT1 act 97, NF-kB neuron act 0.95, STAT3 blocker 9, STAT3 act 100, STAT1 blocker 4 and APP 5'UTR act 0.
For Cc1ccnc(NS(=O)(=O)c2ccc(NC(=O)C3C4C=CC(C4)C3C(=O)O)cc2)n1 (configuration not stated) the results were STAT1 act 101, NF-kB neuron act 1.1, STAT3 blocker 4, STAT3 act 107, STAT1 blocker -2 and APP 5'UTR act -4.
For N/C(=N\OC(=O)c1cccc2ccccc12)c1cccnc1 the results were STAT1 act 128, NF-kB neuron act 1.9, STAT3 blocker -39, STAT3 act 136*, STAT1 blocker -33 and APP 5'UTR act 63.
Screening CS(=O)(=O)N(CC(=O)NC1CC2CCC1C2)c1ccc(Oc2ccccc2)cc1 (configuration not stated) returned STAT1 act 104, NF-kB neuron act 1, STAT3 blocker 2, STAT3 act 101, STAT1 blocker -6 and APP 5'UTR act -1.
`Cc1ccsc1C(=O)OCC(=O)N1CCc2ccccc2C1` gave STAT1 act 144*, NF-kB neuron act 1.1, STAT3 blocker 16, STAT3 act 91, STAT1 blocker -49 and APP 5'UTR act 63.
